Assay [1] addresses Human immunodeficiency virus type 1 protease (Human immunodeficiency virus 1, UniProt Q72874). Briefly: In vitro inhibitory activity against HIV-1 Protease. The method in brief:
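Recombinant HIV-1 PR expressed in E. coli (pET9c-PR). Fluorogenic DABCYL-γ-abu-[…]EDANS substrate 5.2 μM, enzyme 7.5 nM, in 100 mM sodium acetate, 1 mM EDTA, 1 M NaCl, pH 4.7, 30 °C, 3% DMSO final. Fluorescence read at ex 340/em 490 nm. IC50 fitted from % inhibition across 0.5–28 μM inhibitor. Ki derived by Zhang's method using 1.88–28 nM enzyme.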

Assay [2] addresses Human immunodeficiency virus type 1 protease (Human immunodeficiency virus 1) (UniProt Q72874). Briefly: Dimerization inhibition against HIV-1 Protease. In short, it runs like this: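 Recombinant HIV-1 PR expressed in E. coli (pET9c-PR). Hydrolysis of DABCYL-γ-abu-[…]EDANS (5.2 μM) was followed by fluorescence (ex 340/em 490 nm) in 100 mM sodium acetate, 1 mM EDTA, 1 M NaCl, pH 4.7, 30 °C, with 3% DMSO final. Initial rates were taken at ≥7 enzyme levels (1.88–28 nM) per inhibitor concentration. Kic/Kid were obtained by Zhang's method from [E]0/√vi vs √vi plots.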

Assay [3] shares this target. Nature of the assay: Competitive inhibition against HIV-1 Protease.
Assay [4] has the same target. Nature of the assay: Inhibitory activity against HIV-1 Protease at 14 uM.
For assay [5] the target is unchanged. Briefly: Inhibitory activity against HIV-1 Protease at 28 uM.
Assay [6] shares this target. Briefly: In vitro inhibitory activity against HIV-1 Protease; No inhibition.

Calls of active or inactive are those of the source. The rule behind the calls is not given here. Residues, ends and D or L forms follow the SMILES beside them. *: point of attachment. X1 = CC(C)CCC[C@@H](C)[C@H]1CCC2C3CC=C4C[C@H](SC[C@@H]5CCN6CC[C@@H](CSCC(=O)*)NC6=N5)CC[C@]4(C)C3CC[C@@]21C; X3 = CC(C)(C)[Si](OC[C@@H]1CCN2CC[C@@H](COC(=O)CCCCC(=O)*)NC2=N1)(c1ccccc1)c1ccccc1; X5 = CC(C)(C)[Si](OC[C@@H]1CCN2CC[C@@H](CNC(=O)CCCCC(=O)*)NC2=N1)(c1ccccc1)c1ccccc1; X2 = CC(C)(C)[Si](OCC1CCN2CCC(CSCC(=O)*)NC2=N1)(c1ccccc1)c1ccccc1; X4 = O=C(CCCCC(=O)*)OC[C@@H]1CCN2CC[C@@H](CO)N=C2N1; X6 = O=C(CCCCC(=O)*)NC[C@@H]1CCN2CC[C@@H](CO)N=C2N1; OBn = c1ccc(CO*)cc1; Bn = c1ccc(C*)cc1

Regarding `CC(C)CCC[C@@H](C)[C@H]1CCC2C3CC=C4C[C@H](SC[C@@H]5CCN6CC[C@@H](CSCC(=O)NCC(=O)N[C@@H](C)C(=O)N[C@H](C(=O)N[C@@H](CC(C)C)C(=O)N[C@@H](CC(N)=O)C(=O)N[C@@H](Cc7ccccc7)C(=O)OCc7ccccc7)[C@@H](C)OCc7ccccc7)NC6=N5)CC[C@]4(C)C3CC[C@@]21C` (some centres undefined) (X1-GAT(Bn)LNF-OBn), the IC50 (usually the concentration at which inhibition is half-maximal) in assay [1] was determined as 3 µM. The molecule also yielded a Kid in assay [2] of 0.4 µM. This molecule came in with a Kic in assay [3] of 0.4 µM.

In assay [1], `CC[C@H](C)[C@H](NC(=O)[C@H](C)NC(=O)CSCC1CCN2CCC(CO[Si](c3ccccc3)(c3ccccc3)C(C)(C)C)N=C2N1)C(=O)N[C@H](C(=O)N[C@@H](CC(C)C)C(=O)N[C@@H](Cc1c[nH]c2ccccc12)C(=O)OC)[C@@H](C)OCc1ccccc1` (some centres undefined) (X2-AIT(Bn)LW-OMe) showed an IC50 of 5 µM. The Kid in assay [2] came out at 6.5 µM.

Consider `CC(C)C[C@H](NC(=O)[C@@H](NC(=O)[C@H](C)NC(=O)CNC(=O)CSCC1CCN2CCC(CO[Si](c3ccccc3)(c3ccccc3)C(C)(C)C)N=C2N1)[C@@H](C)OCc1ccccc1)C(=O)N[C@@H](CC(N)=O)C(=O)N[C@@H](Cc1ccccc1)C(=O)O` (some centres undefined) (X2-GAT(Bn)LNF-OH), for which the IC50 in assay [1] stood at 11 µM.

For `CC[C@H](C)[C@H](NC(=O)CNC(=O)CSCC1CCN2CCC(CO[Si](c3ccccc3)(c3ccccc3)C(C)(C)C)N=C2N1)C(=O)N[C@@H](COCc1ccccc1)C(=O)N[C@@H](Cc1ccc(OCc2ccccc2)cc1)C(=O)N[C@@H](CC(N)=O)C(=O)N[C@@H](CC(C)C)C(=O)OC` (some centres undefined) (X2-GIS(Bn)Y(Bn)NL-OMe), in assay [1], the IC50 turned out to be 3.3 µM. In assay [2], this molecule came in with a Kid of 0.29 µM.

With `CC[C@H](C)[C@H](NC(=O)CNC(=O)CSCC1CCN2CCC(CO[Si](c3ccccc3)(c3ccccc3)C(C)(C)C)N=C2N1)C(=O)N[C@@H](CO)C(=O)N[C@@H](Cc1ccc(O)cc1)C(=O)N[C@@H](CC(N)=O)C(=O)N[C@@H](CC(C)C)C(=O)OC` (some centres undefined) (X2-GISYNL-OMe), in assay [1], half-maximal inhibition (IC50) was put at 5 µM. Further, the Kic in assay [3] amounted to 6 µM.

The molecule `COC(=O)[C@H](Cc1ccccc1)NC(=O)[C@H](CC(N)=O)NC(=O)[C@H](CC(C)C)NC(=O)[C@@H](NC(=O)[C@H](C)NC(=O)CCCCC(=O)OC[C@@H]1CCN2CC[C@@H](CO[Si](c3ccccc3)(c3ccccc3)C(C)(C)C)N=C2N1)[C@@H](C)O` (X3-ATLNF-OMe) registered an IC50 in assay [1] of 1.9 µM. Also, in assay [2], the Kid turned out to be 0.55 µM.

For the molecule `COC(=O)[C@H](Cc1ccccc1)NC(=O)[C@H](CC(N)=O)NC(=O)[C@H](CC(C)C)NC(=O)[C@@H](NC(=O)[C@H](C)NC(=O)CCCCC(=O)OC[C@@H]1CCN2CC[C@@H](CO)N=C2N1)[C@@H](C)O` (X4-ATLNF-OMe), the inhibition (in general, the drop in the measured response relative to a control, in per cent) in assay [4] was determined as 28%.

On to `COC(=O)[C@H](Cc1ccccc1)NC(=O)[C@H](CC(N)=O)NC(=O)[C@H](CC(C)C)NC(=O)[C@@H](NC(=O)[C@H](C)NC(=O)CCCCC(=O)NC[C@@H]1CCN2CC[C@@H](CO[Si](c3ccccc3)(c3ccccc3)C(C)(C)C)N=C2N1)[C@@H](C)O` (X5-ATLNF-OMe), for which the inhibition in assay [5] came out at 28%.

In the case of `COC(=O)[C@H](Cc1ccccc1)NC(=O)[C@H](CC(N)=O)NC(=O)[C@H](CC(C)C)NC(=O)[C@@H](NC(=O)[C@H](C)NC(=O)CCCCC(=O)NC[C@@H]1CCN2CC[C@@H](CO)N=C2N1)[C@@H](C)O` (X6-ATLNF-OMe), in assay [6], the NI entry is “inactive”.

Turning to `CC(C)C[C@H](NC(=O)[C@@H](NC(=O)[C@H](C)NC(=O)CNC(=O)CSCC1CCN2CCC(CO[Si](c3ccccc3)(c3ccccc3)C(C)(C)C)N=C2N1)[C@@H](C)OCc1ccccc1)C(=O)N[C@@H](CC(N)=O)C(=O)N[C@@H](Cc1ccccc1)C(=O)OCc1ccccc1` (stereo in doubt; 6 (S,S)) [listing 1 of 2 here], the half-maximal inhibitory concentration (IC50) in assay [1] came to 1.6 µM. In other words, the single-digit micromolar range.

`CC(C)C[C@H](NC(=O)[C@@H](NC(=O)[C@H](C)NC(=O)CNC(=O)CSCC1CCN2CCC(CO[Si](c3ccccc3)(c3ccccc3)C(C)(C)C)N=C2N1)[C@@H](C)OCc1ccccc1)C(=O)N[C@@H](CC(N)=O)C(=O)N[C@@H](Cc1ccccc1)C(=O)OCc1ccccc1` (stereo in doubt; 6 (S,S)) [listing 2 of 2 here]: in assay [2], the Kid is 0.15 µM.

In assay [1], `CC(C)C[C@H](NC(=O)[C@@H](NC(=O)[C@H](C)NC(=O)CNC(=O)CSCC1CCN2CCC(CO[Si](c3ccccc3)(c3ccccc3)C(C)(C)C)N=C2N1)[C@@H](C)OCc1ccccc1)C(=O)N[C@@H](CC(N)=O)C(=O)N[C@@H](Cc1ccccc1)C(=O)OCc1ccccc1` (stereo in doubt; 6'(R,R)) [listing 1 of 2 here] yielded an IC50 of 2 µM.

`CC(C)C[C@H](NC(=O)[C@@H](NC(=O)[C@H](C)NC(=O)CNC(=O)CSCC1CCN2CCC(CO[Si](c3ccccc3)(c3ccccc3)C(C)(C)C)N=C2N1)[C@@H](C)OCc1ccccc1)C(=O)N[C@@H](CC(N)=O)C(=O)N[C@@H](Cc1ccccc1)C(=O)OCc1ccccc1` (stereo in doubt; 6'(R,R)) [listing 2 of 2 here] yielded a Kid in assay [2] of 0.15 µM.

These data come from ChEMBL document CHEMBL1145908 (J Med Chem, 2003).
